The record followed here is ChEMBL document CHEMBL1148440, “4-(tetralin-1-yl)- and 4-(naphthalen-1-yl)alkyl derivatives of 1-cyclohexylpiperazine as sigma receptor ligands with agonist sigma2 activity” (J Med Chem, 2004).

Assay [1] has as its target Sigma 2 receptor. As to the kind of experiment: In vitro binding affinity at opioid sigma-2 receptor in rat liver membranes by [3H]-DTG displacement in the presence of 1 uM (+)-pentazocine. Type of assay: cell membranes, Membrane.
Assay [2] has as its target T1, Adrenergic receptor alpha-1 (Rattus norvegicus, UniProt P15823+P23944+P43140).
T1 sequence (P15823 whole entry): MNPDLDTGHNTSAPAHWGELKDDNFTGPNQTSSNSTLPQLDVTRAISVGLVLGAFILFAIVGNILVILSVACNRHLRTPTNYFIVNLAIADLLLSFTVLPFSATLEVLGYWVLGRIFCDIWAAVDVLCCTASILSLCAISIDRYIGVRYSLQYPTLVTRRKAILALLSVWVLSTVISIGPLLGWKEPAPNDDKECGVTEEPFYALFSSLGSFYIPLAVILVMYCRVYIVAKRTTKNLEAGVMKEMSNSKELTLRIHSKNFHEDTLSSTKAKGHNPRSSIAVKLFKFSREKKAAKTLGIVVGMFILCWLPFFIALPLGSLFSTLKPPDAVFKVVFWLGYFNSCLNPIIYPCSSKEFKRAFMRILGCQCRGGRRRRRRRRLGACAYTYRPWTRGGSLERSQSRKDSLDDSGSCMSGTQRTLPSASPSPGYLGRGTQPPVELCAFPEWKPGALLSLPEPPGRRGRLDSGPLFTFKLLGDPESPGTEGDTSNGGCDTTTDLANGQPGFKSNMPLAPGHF
T1 sequence (P23944 whole entry): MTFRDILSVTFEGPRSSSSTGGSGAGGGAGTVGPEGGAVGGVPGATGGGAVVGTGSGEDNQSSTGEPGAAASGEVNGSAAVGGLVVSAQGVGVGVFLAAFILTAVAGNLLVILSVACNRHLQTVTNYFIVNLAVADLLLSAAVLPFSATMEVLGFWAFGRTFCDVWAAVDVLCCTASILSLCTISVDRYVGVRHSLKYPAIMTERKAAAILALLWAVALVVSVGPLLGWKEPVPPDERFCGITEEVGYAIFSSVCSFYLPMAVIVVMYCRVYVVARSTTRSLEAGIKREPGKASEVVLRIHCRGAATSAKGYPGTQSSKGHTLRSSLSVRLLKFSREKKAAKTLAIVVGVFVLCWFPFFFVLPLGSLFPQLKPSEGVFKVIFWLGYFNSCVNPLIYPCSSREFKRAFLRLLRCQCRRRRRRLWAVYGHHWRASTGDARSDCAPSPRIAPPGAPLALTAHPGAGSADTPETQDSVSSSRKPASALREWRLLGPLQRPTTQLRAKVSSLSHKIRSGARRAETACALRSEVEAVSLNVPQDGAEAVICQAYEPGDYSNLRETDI
T1 sequence (P43140 whole entry): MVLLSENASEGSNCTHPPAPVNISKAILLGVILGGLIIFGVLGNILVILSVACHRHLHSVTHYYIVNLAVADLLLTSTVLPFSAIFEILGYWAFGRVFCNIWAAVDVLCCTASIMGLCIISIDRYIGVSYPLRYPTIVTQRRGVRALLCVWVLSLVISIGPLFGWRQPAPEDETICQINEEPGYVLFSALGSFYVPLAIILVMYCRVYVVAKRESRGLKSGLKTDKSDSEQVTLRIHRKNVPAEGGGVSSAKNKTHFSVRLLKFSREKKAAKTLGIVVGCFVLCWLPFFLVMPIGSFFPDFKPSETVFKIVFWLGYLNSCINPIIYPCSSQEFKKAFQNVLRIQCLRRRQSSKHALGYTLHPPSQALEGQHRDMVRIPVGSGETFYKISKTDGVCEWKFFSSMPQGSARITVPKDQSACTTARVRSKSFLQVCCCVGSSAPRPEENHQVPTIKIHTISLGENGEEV
As to the kind of experiment: In vitro binding affinity at alpha-1 adrenergic receptor in rat cortex by [3H]prazosin displacement. In a few lines:
(§1)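 Competition binding was run with radioligand displacement: [3H]spiroperidol for D2-like, [3H]prazosin for α1 and [3H]granisetron for 5-HT3. D2 values are the mean of three independent experiments.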

Assay [3] addresses T2, Serotonin 3 (5-HT3) receptor (Rattus norvegicus, UniProt P35563+Q9JJ16).
T2 sequence (P35563 whole entry): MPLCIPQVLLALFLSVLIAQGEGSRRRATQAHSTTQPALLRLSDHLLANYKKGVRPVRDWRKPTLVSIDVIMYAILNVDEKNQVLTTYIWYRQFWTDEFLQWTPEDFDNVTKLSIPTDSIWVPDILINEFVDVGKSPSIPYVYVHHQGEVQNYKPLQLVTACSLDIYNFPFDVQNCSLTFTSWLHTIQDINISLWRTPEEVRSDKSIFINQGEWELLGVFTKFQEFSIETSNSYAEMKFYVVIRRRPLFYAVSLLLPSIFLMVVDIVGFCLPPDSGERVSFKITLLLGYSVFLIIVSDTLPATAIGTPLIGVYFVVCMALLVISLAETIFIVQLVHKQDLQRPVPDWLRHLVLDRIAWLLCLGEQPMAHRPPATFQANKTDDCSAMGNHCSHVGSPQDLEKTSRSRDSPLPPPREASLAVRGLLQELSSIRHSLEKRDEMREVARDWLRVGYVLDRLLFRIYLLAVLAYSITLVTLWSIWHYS
T2 sequence (Q9JJ16 whole entry): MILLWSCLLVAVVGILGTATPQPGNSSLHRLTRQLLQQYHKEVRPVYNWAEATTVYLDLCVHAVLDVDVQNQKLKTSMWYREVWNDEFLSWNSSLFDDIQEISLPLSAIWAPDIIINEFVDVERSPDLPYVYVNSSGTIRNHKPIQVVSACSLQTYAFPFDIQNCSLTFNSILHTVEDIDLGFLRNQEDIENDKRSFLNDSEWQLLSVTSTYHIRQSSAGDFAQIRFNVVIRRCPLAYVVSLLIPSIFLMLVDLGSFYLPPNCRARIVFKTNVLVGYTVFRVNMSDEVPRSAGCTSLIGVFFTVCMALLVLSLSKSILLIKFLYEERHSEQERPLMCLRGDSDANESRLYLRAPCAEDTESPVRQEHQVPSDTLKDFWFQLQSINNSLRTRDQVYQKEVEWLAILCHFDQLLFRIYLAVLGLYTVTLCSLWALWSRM
As to the kind of experiment: In vitro binding affinity at serotonin 5-hydroxytryptamine 3 receptor in rat cortex by [3H]granisetron displacement. The procedure, abridged:
as §1

In assay [4] the target is Sigma non-opioid intracellular receptor 1 (Homo sapiens) (UniProt Q99720). Put plainly: Binding affinity ratio of sigma 2 receptor to that of sigma 1 receptor. In a few lines:
(§2)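 Sigma-1 binding used guinea pig brain membranes without cerebellum with (+)-[3H]pentazocine. […] IC50 came from 6–9 drug concentrations in two or three experiments with duplicate samples, then converted to apparent Ki. Ratios are computed from these Ki values.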

For assay [5], the species on record is Cavia porcellus. As to the kind of experiment: Inhibition of electrically stimulated contractions of the isolated guinea pig badder. Type of assay: functional.
Assay [6] addresses Sigma non-opioid intracellular receptor 1 (Homo sapiens) (UniProt Q99720). As to the kind of experiment: Binding affinity ratio of sigma 1 receptor to that of sigma 2 receptor. The procedure, abridged: as §2
For assay [7], the species on record is Cavia porcellus. Put plainly: Inhibition of electrically stimulated contractions of the isolated guinea pig badder at 30 uM. Type of assay: functional.
Assay [8] addresses D(2) dopamine receptor (Rattus norvegicus, UniProt P61169). Put plainly: In vitro binding affinity at Dopamine receptor D2 in rat striatum by [3H]spiroperidol displacement. Type of assay: tissue-based. The procedure, abridged:
as §1

The target of assay [9] is Sigma 2 receptor. As to the kind of experiment: In vitro binding affinity at opioid sigma-2 receptor in rat liver membranes by [3H]DTG displacement in the presence of 1 uM (+)-pentazocine. The format is cell membranes, Membrane.

Sequence of Sigma non-opioid intracellular receptor 1 (Homo sapiens) (Q99720 whole entry): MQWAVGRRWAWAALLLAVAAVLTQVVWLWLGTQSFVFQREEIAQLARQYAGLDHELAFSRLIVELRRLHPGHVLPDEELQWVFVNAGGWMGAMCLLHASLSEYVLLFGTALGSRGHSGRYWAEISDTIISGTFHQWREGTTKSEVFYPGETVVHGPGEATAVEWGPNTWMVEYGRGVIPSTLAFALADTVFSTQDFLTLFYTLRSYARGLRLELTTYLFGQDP
Sequence of D(2) dopamine receptor (P61169 whole entry): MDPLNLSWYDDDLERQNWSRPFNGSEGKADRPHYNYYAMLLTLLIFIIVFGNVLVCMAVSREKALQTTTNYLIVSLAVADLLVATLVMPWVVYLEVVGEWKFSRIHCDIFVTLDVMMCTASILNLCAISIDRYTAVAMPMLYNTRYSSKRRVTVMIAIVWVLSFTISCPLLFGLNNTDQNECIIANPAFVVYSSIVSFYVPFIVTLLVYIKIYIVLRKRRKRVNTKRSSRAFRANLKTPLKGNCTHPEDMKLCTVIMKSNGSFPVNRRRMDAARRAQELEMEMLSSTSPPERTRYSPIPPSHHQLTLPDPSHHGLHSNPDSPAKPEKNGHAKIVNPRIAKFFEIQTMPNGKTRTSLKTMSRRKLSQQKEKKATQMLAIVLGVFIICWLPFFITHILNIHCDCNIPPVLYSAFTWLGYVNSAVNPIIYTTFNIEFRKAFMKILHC

Consider `c1ccc2c(CCCCN3CCN(C4CCCCC4)CC3)cccc2c1`, for which the Ki is 30.5 nM in [1], over 7500 nM in assay [2] and over 700 nM in [3]. For the same compound, in assay [4], the Ratio worked out at 139.

In turn, `c1ccc2c(CCCCCN3CCN(C4CCCCC4)CC3)cccc2c1` gave an EC50 in assay [5] of 2950 nM. In addition, the Ki in assay [1] amounted to 0.57 nM. Also, the Ratio in assay [6] was found to be 4.2.

In the case of `c1ccc(CCN2CCCCC2)cc1`, the inhibition constant (Ki) is 194 nM in assay [1], over 7500 nM in assay [2] and over 700 nM in assay [3]. In addition, the Ratio in [6] came out at 1.6. Further, the inhibition at 30 µM in [7] came to 41%.

In [5], `COc1cccc2c1CCCC2CN1CCN(C2CCCCC2)CC1` (stereo unspecified) returned a concentration for a half-maximal effect (EC50) of 11500 nM. The inhibition constant Ki was 16.4 nM in [1], 4260 nM in assay [8], over 7500 nM in [2] and over 700 nM in assay [3]. For the same compound, in [4], the Ratio was determined as 53.

In the case of `c1ccc2c(c1)CCCC2CCCN1CCN(C2CCCCC2)CC1` (stereo unspecified), the Ki was 0.68 nM in [1], over 7500 nM in assay [2] and over 700 nM in assay [3]. Besides, the Ratio in assay [4] worked out at 1.1.

As for `COc1cccc2c(CCCN3CCN(C4CCCCC4)CC3)cccc12`, the results for the Ki in assay [1], in assay [2] and in assay [3] were 9.24 nM, over 7500 nM and over 700 nM, respectively.

`c1ccc2c(CCCN3CCN(C4CCCCC4)CC3)cccc2c1`: it took 1820 nM to reach a half-maximal effect in assay [5] (EC50). Moreover, the figures for the inhibitory constant (Ki) in assay [1], in assay [2] and in assay [3] were 0.69 nM, over 7500 nM and over 700 nM, respectively. Besides, in assay [6], the Ratio is 3.1.

With `COc1cccc2c1CCC[C@@H]2CCCN1CCN(C2CCCCC2)CC1`, it took 1500 nM to reach a half-maximal effect in assay [5] (EC50). The Ki in assay [1] is 2.09 nM; in [2], over 7500 nM; in assay [3], over 700 nM.

For the compound `COc1ccc2c(c1)C(CCCN1CCN(C3CCCCC3)CC1)CCC2` (stereo unspecified), the inhibition constant Ki is 1.22 nM in assay [1], 479 nM in [8], over 7500 nM in [2] and over 700 nM in assay [3]. Besides, the Ratio in assay [6] is 7.4.

The compound `COc1cccc2c1CCCC2CCCN1CCN(C2CCCCC2)CC1` (stereo unspecified) registered a concentration giving a half-maximal response (EC50) in [5] of 2620 nM. Further, the Ki in [1] was 0.34 nM; in [8], 604 nM; in [2], over 7500 nM; in [3], over 700 nM.

As to `Cc1ccccc1NC(=N)Nc1ccccc1C` [DITOLYLGUANIDINE], a half-maximal response in assay [5] (EC50) required 6900 nM.

Take `c1ccc2c(c1)CCCC2CCCCN1CCN(C2CCCCC2)CC1` (stereo unspecified): the results for the Ki in [1], in assay [2] and in assay [3] were 14.6 nM, over 7500 nM and over 700 nM, respectively.

For the compound `c1ccc2c(c1)CCCC2CCCCCN1CCN(C2CCCCC2)CC1` (stereo unspecified), the Ki is 7.85 nM in assay [1], over 7500 nM in assay [2] and over 700 nM in assay [3]. Besides, the Ratio in [4] was found to be 5.4.

Turning to `Oc1ccc2c(c1)CCCC2CCCN1CCN(C2CCCCC2)CC1` (stereo unspecified), the Ki in [1] is 1.12 nM; in [2] it was over 7500 nM; in [3], over 700 nM. Further, the Ratio in assay [4] was 1.6.

In assay [5], `COc1cccc2c1CCCC2CCCCCCN1CCN(C2CCCCC2)CC1` (stereo unspecified) returned a 50% effective concentration (EC50) of 25300 nM. In addition, the Ki was 103 nM in assay [1], 3480 nM in assay [8], over 7500 nM in assay [2] and over 700 nM in assay [3]. The Ratio in [4] amounted to 34.

Take `COc1cccc2c1CCC[C@H]2CCCN1CCN(C2CCCCC2)CC1`: the midpoint of the response in [5], the EC50, lay at 1750 nM. The inhibition constant (Ki) is 8.65 nM in assay [1], over 7500 nM in assay [2] and over 700 nM in [3].

Take `COc1cccc2c1CCCC2N1CCN(C2CCCCC2)CC1` (stereo unspecified): in assay [5], the half-maximal effective concentration (EC50) was 6970 nM. In addition, the Ki in [8] was 1160 nM; in assay [2], over 7500 nM; in assay [9], 7.9 nM; in assay [3], over 700 nM. For the same compound, in assay [4], the Ratio came to 20.

In turn, `COc1cccc2c1CCCC2CCN1CCN(C2CCCCC2)CC1` (stereo unspecified) gave an EC50 in assay [5] of 16100 nM. For the same compound, the Ki in assay [1] is 21.1 nM; in [8], 1620 nM; in [2], over 7500 nM; in assay [3], over 700 nM. In assay [4], the Ratio came to 13.

Turning to `COc1cccc2c1CCCC2CCCCCN1CCN(C2CCCCC2)CC1` (stereo unspecified), the EC50 in [5] amounted to 4900 nM. Also, the Ki was 0.35 nM in assay [1], 2450 nM in [8], over 7500 nM in [2] and over 700 nM in assay [3]. Further, the Ratio in [6] came to 4.3.

For `COc1cccc2c1CCCC2CCCCN1CCN(C2CCCCC2)CC1` (stereo unspecified), in assay [5], the half-maximal effective concentration (EC50) came out at 9940 nM. Also, the Ki is 3.58 nM in assay [1], 3670 nM in assay [8], over 7500 nM in assay [2] and over 700 nM in assay [3].

Regarding `Oc1cccc2c1CCCC2CCCN1CCN(C2CCCCC2)CC1` (stereo unspecified), the inhibition constant Ki was 2.66 nM in assay [1], over 7500 nM in [2] and over 700 nM in [3].

With `COc1ccc2c(c1)CCCC2CCCN1CCN(C2CCCCC2)CC1` (stereo unspecified), the Ki in assay [1] was 5.42 nM; in assay [2], over 7500 nM; in assay [3] it was over 700 nM. The Ratio in assay [4] came to 15.
